According to ChEMBL document CHEMBL1138761, “Exploring the binding mode of semicarbazide-sensitive amine oxidase/VAP-1: identification of novel substrates with insulin-like activity” (J Med Chem, 2004):
“And” between values parts separate entries of the source, which are not always exact repeats. Equal entries are not always repeated.

Assays:
[1] = Ratio of Vmax/Km for human, mouse or rat SSAO
Outline: (§1)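 Crude membranes from human, rat or mouse adipocytes, made by hypo-osmotic lysis in 20 mM HES buffer with antiproteases (around 50 µg protein/assay). Incubated 30 min at 37 °C over a range of amine concentrations. H2O2 read spectrophotometrically with peroxidase, homovanillic acid and aminoantipyrine at 498 nm. Km and Vmax taken from Eadie-Hofstee plots; Vmax/Km ratio also given. Means ± SEM of 3-4 experiments.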

[2] = Maximum velocity for semicarbazide-sensitive amine oxidase (SSAO) of human, mouse or rat crude membranes; format: cell membranes; conditions: Membrane; outline: as §1

Ratio [1]	Vmax (nmol/min/mg protein) [2]	Compound
0.28 and 0.66 and 0.5		NCc1cccc2ccccc12
	1.1 and 3.2	COc1cccc(CN)c1OC
0.007 and 0.01		NCc1ccc(S(N)(=O)=O)cc1
